These results are taken from ChEMBL document CHEMBL1133105, “Antimalarial, antitrypanosomal, and antileishmanial activities and cytotoxicity of bis(9-amino-6-chloro-2-methoxyacridines): influence of the linker” (J Med Chem, 2000).

The subject of the first assay is Trypanosoma cruzi. The experiment in a line: Percentage of activity against Trypanosoma cruzi at 1.56 uM. The format is functional.
Conditions: not given
The procedure, abridged:
(§1)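 Mouse peritoneal macrophages, 30 000/well, infected after 24 h with about 100 000 T. cruzi trypomastigotes per well plus 2-fold drug dilutions (12.5–1.56 µM). Incubated 4 days at 37 °C, 5% CO2. Methanol-fixed, Giemsa-stained and scored microscopically as % reduction of total parasite load (free trypomastigotes plus intracellular amastigotes) versus untreated controls.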
Regarding `COc1ccc2nc3cc(Cl)ccc3c(NCCCN(CCCNc3c4ccc(Cl)cc4nc4ccc(OC)cc34)C(=O)C(CNC(=O)OCC3c4ccccc4-c4ccccc43)NC(=O)OC(C)(C)C)c2c1` (stereo not drawn), the Parasite load reduction was determined as 0%.

With `COc1ccc2nc3cc(Cl)ccc3c(NCCCN(CCCNc3c4ccc(Cl)cc4nc4ccc(OC)cc34)C(=O)C(COCc3ccccc3)NC(=O)OC(C)(C)C)c2c1` (stereo not drawn), the Parasite load reduction was 0%.

The next assay concerns Leishmania infantum. The experiment in a line: Percentage of activity against Leishmania infantum at 1.56 uM. The assay is classed as functional.
Conditions: not given
An outline of the steps: (§2)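 Starch-stimulated mouse peritoneal macrophages, 30 000/well, infected after 24 h with spleen-derived L. infantum amastigotes (10:1) together with 2-fold drug dilutions (12.5–1.56 µM). Incubated 7 days at 37 °C, 5% CO2. Wright-stained slides scored microscopically as % reduction of total parasite load or of infected macrophages. Uninfected treated cultures judged microscopically for macrophage toxicity.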
Consider `COc1ccc2nc3cc(Cl)ccc3c(NCCCN(CCCNc3c4ccc(Cl)cc4nc4ccc(OC)cc34)C(=O)C(CNC(=O)OCC3c4ccccc4-c4ccccc43)NC(=O)OC(C)(C)C)c2c1` (stereo not drawn), for which the “Antileishmanial activity (% reduction of parasite load)” value was 20%.

In the case of `COc1ccc2nc3cc(Cl)ccc3c(NCCCN(CCCNc3c4ccc(Cl)cc4nc4ccc(OC)cc34)C(=O)C(COCc3ccccc3)NC(=O)OC(C)(C)C)c2c1` (stereo not drawn), the “Antileishmanial activity (% reduction of parasite load)” value stood at 40%.

For a further assay, the system named is Trypanosoma brucei. The experiment in a line: Percentage of activity against Trypanosoma brucei at 3.13 uM. The format is functional.
Conditions: not given
The procedure, abridged: (§3)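 Bloodstream-form T. brucei in HMI-9 medium, 10 000 parasites/well, exposed to 12.5, 6.25, 3.13 and 1.56 µM drug for 4 days. Read-out is % inhibition of parasite multiplication. Macrophage toxicity judged on mouse primary peritoneal macrophages.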
For the compound `COc1ccc2nc3cc(Cl)ccc3c(NCCCN(CCCNc3c4ccc(Cl)cc4nc4ccc(OC)cc34)C(=O)C(CNC(=O)OCC3c4ccccc4-c4ccccc43)NC(=O)OC(C)(C)C)c2c1` (stereo not drawn), the Parasite growth inhibition came to 100%.

Compound `COc1ccc2nc3cc(Cl)ccc3c(NCCCN(CCCNc3c4ccc(Cl)cc4nc4ccc(OC)cc34)C(=O)C(COCc3ccccc3)NC(=O)OC(C)(C)C)c2c1` (stereo not drawn) came in with a Parasite growth inhibition of 100%.

The subject of a further assay is Plasmodium falciparum. Briefly: In vitro sensitivity for Plasmodium falciparum FcB1R. The assay is classed as functional, organism-based.
Conditions: not given
An outline of the steps: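 Asynchronous P. falciparum cultures in human erythrocytes (0.5% parasitemia, 1% haematocrit) exposed to serially diluted drug for 24 h at 37 °C. [3H]hypoxanthine (0.5 µCi/well) then added for a further 24 h. Uptake compared with drug-free controls on the same plate. IC50 taken from the concentration–response curve, averaged over independent experiments. DMSO ≤0.1%.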
For `COc1ccc2nc3cc(Cl)ccc3c(NCCCN(CCCNc3c4ccc(Cl)cc4nc4ccc(OC)cc34)C(=O)C(CNC(=O)OCC3c4ccccc4-c4ccccc43)NC(=O)OC(C)(C)C)c2c1` (stereo not drawn), the IC50 (as a rule, the midpoint of a concentration-inhibition curve) was found to be 71 nM.

Turning to `COc1ccc2nc3cc(Cl)ccc3c(NCCCN(CCCNc3c4ccc(Cl)cc4nc4ccc(OC)cc34)C(=O)C(COCc3ccccc3)NC(=O)OC(C)(C)C)c2c1` (stereo not drawn), the IC50 stood at 138 nM.

The subject of another assay is Trypanosoma cruzi. Briefly: Percentage of activity against Trypanosoma cruzi at 6.25 uM Concentration. The assay is classed as functional.
Conditions: not given
The procedure, abridged: as §1
As for `COc1ccc2nc3cc(Cl)ccc3c(NCCCN(CCCNc3c4ccc(Cl)cc4nc4ccc(OC)cc34)C(=O)C(CNC(=O)OCC3c4ccccc4-c4ccccc43)NC(=O)OC(C)(C)C)c2c1` (stereo not drawn), the “Reduction of T. cruzi parasite load” value came out at 90%.

For the compound `COc1ccc2nc3cc(Cl)ccc3c(NCCCN(CCCNc3c4ccc(Cl)cc4nc4ccc(OC)cc34)C(=O)C(COCc3ccccc3)NC(=O)OC(C)(C)C)c2c1` (stereo not drawn), the “Reduction of T. cruzi parasite load” value is 80%.

In a further assay the test system is Trypanosoma brucei. Briefly: Percentage of activity against Trypanosoma brucei at 6.25 uM. The format is functional.
Conditions: not given
The procedure, abridged: as §3
For the compound `COc1ccc2nc3cc(Cl)ccc3c(NCCCN(CCCNc3c4ccc(Cl)cc4nc4ccc(OC)cc34)C(=O)C(CNC(=O)OCC3c4ccccc4-c4ccccc43)NC(=O)OC(C)(C)C)c2c1` (stereo not drawn), the “Inhibition of parasite multiplication” value was found to be 100%.

As to `COc1ccc2nc3cc(Cl)ccc3c(NCCCN(CCCNc3c4ccc(Cl)cc4nc4ccc(OC)cc34)C(=O)C(COCc3ccccc3)NC(=O)OC(C)(C)C)c2c1` (stereo not drawn), the “Inhibition of parasite multiplication” value was 100%.

Another assay deals with Trypanosoma brucei. The experiment in a line: Percentage of activity against Trypanosoma brucei at 12.5 uM. The assay is classed as functional.
Conditions: not given
The procedure, abridged: as §3
`COc1ccc2nc3cc(Cl)ccc3c(NCCCN(CCCNc3c4ccc(Cl)cc4nc4ccc(OC)cc34)C(=O)C(COCc3ccccc3)NC(=O)OC(C)(C)C)c2c1` (stereo not drawn): the “Inhibition of parasite multiplication” value is 100%.

Another assay has as its system MRC5. The experiment in a line: Cytotoxicity on MRC-5 cells at 3.13 uM. The assay is classed as functional. As to conditions: Homo sapiens. An outline of the steps:
(§4)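 MRC-5 human diploid embryonic lung cells seeded at 5 000/well, washed after 24 h, then given 2-fold drug dilutions (25, 12.5, 6.25, 3.13 µM) in RPMI + 5% FCS, final DMSO below 0.5%. Incubated 7 days at 37 °C, 5% CO2. MTT colorimetric read-out, scored as % reduction of absorbance at 540 nm versus untreated controls.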
As to `COc1ccc2nc3cc(Cl)ccc3c(NCCCN(CCCNc3c4ccc(Cl)cc4nc4ccc(OC)cc34)C(=O)C(CNC(=O)OCC3c4ccccc4-c4ccccc43)NC(=O)OC(C)(C)C)c2c1` (stereo not drawn), the cytotoxicity at 3.13 µM turned out to be 55%.

`COc1ccc2nc3cc(Cl)ccc3c(NCCCN(CCCNc3c4ccc(Cl)cc4nc4ccc(OC)cc34)C(=O)C(COCc3ccccc3)NC(=O)OC(C)(C)C)c2c1` (stereo not drawn) came in with a cytotoxicity at 3.13 µM of 100%.

The next assay concerns Trypanosoma cruzi. Briefly: Percentage of activity against Trypanosoma cruzi at 3.13 uM. The assay is classed as functional.
Conditions: not given
The procedure, abridged: as §1
For the compound `COc1ccc2nc3cc(Cl)ccc3c(NCCCN(CCCNc3c4ccc(Cl)cc4nc4ccc(OC)cc34)C(=O)C(CNC(=O)OCC3c4ccccc4-c4ccccc43)NC(=O)OC(C)(C)C)c2c1` (stereo not drawn), the “Reduction of T. cruzi parasite load” value is 20%.

For `COc1ccc2nc3cc(Cl)ccc3c(NCCCN(CCCNc3c4ccc(Cl)cc4nc4ccc(OC)cc34)C(=O)C(COCc3ccccc3)NC(=O)OC(C)(C)C)c2c1` (stereo not drawn), the “Reduction of T. cruzi parasite load” value worked out at 40%.

In another assay the test system is Trypanosoma cruzi. Briefly: Percentage of activity against Trypanosoma cruzi at 12.5 uM; Toxic upon mouse primary peritoneal macrophages.
Conditions: not given
The assay is classed as functional, organism-based. The procedure, abridged: as §1
As for `COc1ccc2nc3cc(Cl)ccc3c(NCCCN(CCCNc3c4ccc(Cl)cc4nc4ccc(OC)cc34)C(=O)C(CNC(=O)OCC3c4ccccc4-c4ccccc43)NC(=O)OC(C)(C)C)c2c1` (stereo not drawn), the Cytotoxicity entry is “Toxic”.

As to `COc1ccc2nc3cc(Cl)ccc3c(NCCCN(CCCNc3c4ccc(Cl)cc4nc4ccc(OC)cc34)C(=O)C(COCc3ccccc3)NC(=O)OC(C)(C)C)c2c1` (stereo not drawn), the Cytotoxicity entry is “Toxic”.

A further assay concerns Leishmania infantum. Briefly: Percentage of activity against Leishmania infantum 6.25 uM. The assay is classed as functional.
Conditions: not given
An outline of the steps:
as §2
Take `COc1ccc2nc3cc(Cl)ccc3c(NCCCN(CCCNc3c4ccc(Cl)cc4nc4ccc(OC)cc34)C(=O)C(CNC(=O)OCC3c4ccccc4-c4ccccc43)NC(=O)OC(C)(C)C)c2c1` (stereo not drawn): the “Antileishmanial activity (% reduction of parasite load)” value is 95%.

Take `COc1ccc2nc3cc(Cl)ccc3c(NCCCN(CCCNc3c4ccc(Cl)cc4nc4ccc(OC)cc34)C(=O)C(COCc3ccccc3)NC(=O)OC(C)(C)C)c2c1` (stereo not drawn): the “Antileishmanial activity (% reduction of parasite load)” value was 90%.

For a further assay, the system named is Trypanosoma brucei. The experiment in a line: Percentage of activity against Trypanosoma brucei at 1.56 uM. The assay is classed as functional.
Conditions: not given
The procedure, abridged:
as §3
As to `COc1ccc2nc3cc(Cl)ccc3c(NCCCN(CCCNc3c4ccc(Cl)cc4nc4ccc(OC)cc34)C(=O)C(CNC(=O)OCC3c4ccccc4-c4ccccc43)NC(=O)OC(C)(C)C)c2c1` (stereo not drawn), the “Percent inhibition of parasite multiplication” value is 100%.

Turning to `COc1ccc2nc3cc(Cl)ccc3c(NCCCN(CCCNc3c4ccc(Cl)cc4nc4ccc(OC)cc34)C(=O)C(COCc3ccccc3)NC(=O)OC(C)(C)C)c2c1` (stereo not drawn), the “Percent inhibition of parasite multiplication” value is 100%.

For the next assay, the system named is Leishmania infantum. Briefly: Percentage of activity against Leishmania infantum at 3.13 uM. The assay is classed as functional.
Conditions: not given
An outline of the steps: as §2
Take `COc1ccc2nc3cc(Cl)ccc3c(NCCCN(CCCNc3c4ccc(Cl)cc4nc4ccc(OC)cc34)C(=O)C(CNC(=O)OCC3c4ccccc4-c4ccccc43)NC(=O)OC(C)(C)C)c2c1` (stereo not drawn): the “Percent antileishmanial activity (reduction of parasite load)” value is listed as 70%.

Take `COc1ccc2nc3cc(Cl)ccc3c(NCCCN(CCCNc3c4ccc(Cl)cc4nc4ccc(OC)cc34)C(=O)C(COCc3ccccc3)NC(=O)OC(C)(C)C)c2c1` (stereo not drawn): the “Percent antileishmanial activity (reduction of parasite load)” value is reported as 70%.

The subject of a further assay is MRC5. The experiment in a line: Cytotoxicity on MRC-5 cells at 25 uM. Particulars: Homo sapiens. The format is functional. An outline of the steps:
as §4
Take `COc1ccc2nc3cc(Cl)ccc3c(NCCCN(CCCNc3c4ccc(Cl)cc4nc4ccc(OC)cc34)C(=O)C(CNC(=O)OCC3c4ccccc4-c4ccccc43)NC(=O)OC(C)(C)C)c2c1` (stereo not drawn): the cytotoxicity at 25 µM stood at 68%.

As for `COc1ccc2nc3cc(Cl)ccc3c(NCCCN(CCCNc3c4ccc(Cl)cc4nc4ccc(OC)cc34)C(=O)C(COCc3ccccc3)NC(=O)OC(C)(C)C)c2c1` (stereo not drawn), the cytotoxicity at 25 µM was determined as 100%.

In a further assay the test system is MRC5. Briefly: Cytotoxicity on MRC-5 cells at 6.25 uM. The format is functional. Particulars: Homo sapiens. An outline of the steps:
as §4
As to `COc1ccc2nc3cc(Cl)ccc3c(NCCCN(CCCNc3c4ccc(Cl)cc4nc4ccc(OC)cc34)C(=O)C(CNC(=O)OCC3c4ccccc4-c4ccccc43)NC(=O)OC(C)(C)C)c2c1` (stereo not drawn), the cytotoxicity at 6.25 µM is 57%.

As for `COc1ccc2nc3cc(Cl)ccc3c(NCCCN(CCCNc3c4ccc(Cl)cc4nc4ccc(OC)cc34)C(=O)C(COCc3ccccc3)NC(=O)OC(C)(C)C)c2c1` (stereo not drawn), the cytotoxicity at 6.25 µM is 100%.

In the next assay the test system is Leishmania infantum. The experiment in a line: Percentage of activity against Leishmania infantum at 12.5 uM Concentration; Toxic upon mouse primary peritoneal macrophages. The assay is classed as functional, organism-based.
Conditions: not given
An outline of the steps:
as §2
Take `COc1ccc2nc3cc(Cl)ccc3c(NCCCN(CCCNc3c4ccc(Cl)cc4nc4ccc(OC)cc34)C(=O)C(CNC(=O)OCC3c4ccccc4-c4ccccc43)NC(=O)OC(C)(C)C)c2c1` (stereo not drawn): the Cytotoxicity entry was “Toxic”.

For `COc1ccc2nc3cc(Cl)ccc3c(NCCCN(CCCNc3c4ccc(Cl)cc4nc4ccc(OC)cc34)C(=O)C(COCc3ccccc3)NC(=O)OC(C)(C)C)c2c1` (stereo not drawn), the Cytotoxicity result is “Toxic”.

In another assay the test system is MRC5. The experiment in a line: Cytotoxicity on MRC-5 cells at 12.5 uM. The format is functional. As to conditions: Homo sapiens. An outline of the steps:
as §4
For `COc1ccc2nc3cc(Cl)ccc3c(NCCCN(CCCNc3c4ccc(Cl)cc4nc4ccc(OC)cc34)C(=O)C(CNC(=O)OCC3c4ccccc4-c4ccccc43)NC(=O)OC(C)(C)C)c2c1` (stereo not drawn), the cytotoxicity at 12.5 µM came to 60%.

`COc1ccc2nc3cc(Cl)ccc3c(NCCCN(CCCNc3c4ccc(Cl)cc4nc4ccc(OC)cc34)C(=O)C(COCc3ccccc3)NC(=O)OC(C)(C)C)c2c1` (stereo not drawn) had a cytotoxicity at 12.5 µM of 100%.
